From ChEMBL document CHEMBL1151981, “Bioactive pyridine-N-oxide disulfides from Allium stipitatum” (J Nat Prod, 2009)
In brackets after ≈: the same amount, converted by molar mass. Activity calls are given as the source filed them. The calls are words filed in the database; no cut-off is given here.

How the values were obtained:
[1] = test system: Mycobacterium tuberculosis; experiment: Antibacterial activity against Mycobacterium tuberculosis infected in GKO C57BL/6 mouse assessed as bacterial number in lung at 25 mg/kg/day administered 14 days postinfection via oral gavage for nine consecutive days measured on day 24 postinfection; assay type: functional
In short: (§1)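 Female GKO C57BL/6 mice, 8–10 weeks old, infected by low-dose aerosol with M. tuberculosis Erdman (50–100 CFU uptake confirmed day 1). Daily oral gavage in 0.5% methyl cellulose from day 14 for nine consecutive days; isoniazid given at 25 mg/kg/day. Five mice per group, with untreated and pretreatment controls. Lung and spleen CFU log-transformed; one-way ANOVA with Tukey test.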

[2] = test system: Mycobacterium tuberculosis; experiment: Antibacterial activity against Mycobacterium tuberculosis infected in GKO C57BL/6 mouse assessed as bacterial number in spleen at 25 mg/kg/day administered 14 days postinfection via oral gavage for nine consecutive days measured on day 24 postinfection; assay type: functional; in short: as §1
[3] = test system: Mycolicibacterium smegmatis; experiment: Antibacterial activity against Mycobacterium smegmatis after 72 hrs; assay type: functional
In short: (§2)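 Fast-growing mycobacteria obtained from NCTC; cultures grown on Columbia blood agar with 7% defibrinated horse blood at 37 °C for 72 h before MIC determination. Ethambutol and isoniazid served as positive controls.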

Mycolicibacterium phlei = experiment: Antibacterial activity against Mycobacterium phlei after 72 hrs; assay type: functional; in short: as §2
[4] = test system: Mycolicibacterium fortuitum; experiment: Antibacterial activity against Mycobacterium fortuitum after 72 hrs; assay type: functional; in short: as §2
Staphylococcus aureus [5] = experiment: Antibacterial activity against Staphylococcus aureus EMRSA15 after 72 hrs; assay type: functional; details: EMRSA15, 72 h
In short: (§3)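 S. aureus strains tested in a MIC assay; norfloxacin and oxacillin used as positive controls.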

Staphylococcus aureus [6] = experiment: Antibacterial activity against Staphylococcus aureus SA1199B overexpressing NorA efflux pump after 72 hrs; assay type: functional
Staphylococcus aureus [7] = experiment: Antibacterial activity against tetracycline-effluxing Staphylococcus aureus XU212 after 72 hrs; assay type: functional; details: XU212, 72 h; in short: as §3
[8] = test system: Mycobacterium tuberculosis; experiment: Upregulation of clpB RNA expression in Mycobacterium tuberculosis H37Rv ATCC 27294 at 2 to 10 ug/ml after 6 hrs by microarray analysis; assay type: functional, organism-based
In short: (§4)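 H37Rv grown in 7H9 with 0.2% glycerol, 0.5% BSA fraction V, 0.05% Tween 80, 0.08% NaCl and 0.2% glucose to OD650 0.3. Treated with 2, 5 or 10 µg/mL compound, or matching DMSO, for 6 h. RNA isolated, labelled cDNA hybridised to microarrays. Predictive genes found by class prediction analysis.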

[9] = test system: Mycobacterium tuberculosis; experiment: Upregulation of Rv1334 RNA expression in Mycobacterium tuberculosis H37Rv ATCC 27294 at 2 to 10 ug/ml after 6 hrs by microarray analysis; assay type: functional, organism-based; in short: as §4
[10] = test system: Mycobacterium tuberculosis; experiment: Effect on trxC RNA expression in Mycobacterium tuberculosis H37Rv ATCC 27294 at 2 to 10 ug/ml after 6 hrs by microarray analysis; assay type: functional, organism-based; in short: as §4
[11] = test system: Mycobacterium tuberculosis; experiment: Upregulation of Rv3463 RNA expression in Mycobacterium tuberculosis H37Rv ATCC 27294 at 2 to 10 ug/ml after 6 hrs by microarray analysis; assay type: functional, organism-based; in short: as §4
[12] = test system: Mycobacterium tuberculosis; experiment: Upregulation of dnaJ RNA expression in Mycobacterium tuberculosis H37Rv ATCC 27294 at 2 to 10 ug/ml after 6 hrs by microarray analysis; assay type: functional, organism-based; in short: as §4
[13] = test system: Mycobacterium tuberculosis; experiment: Upregulation of sigH RNA expression in Mycobacterium tuberculosis H37Rv ATCC 27294 at 2 to 10 ug/ml after 6 hrs by microarray analysis; assay type: functional, organism-based; in short: as §4
[14] = test system: Mycobacterium tuberculosis; experiment: Upregulation of hsp RNA expression in Mycobacterium tuberculosis H37Rv ATCC 27294 at 2 to 10 ug/ml after 6 hrs by microarray analysis; assay type: functional, organism-based; in short: as §4
[15] = test system: Mycobacterium tuberculosis; experiment: Upregulation of Rv1335 RNA expression in Mycobacterium tuberculosis H37Rv ATCC 27294 at 2 to 10 ug/ml after 6 hrs by microarray analysis; assay type: functional, organism-based; in short: as §4
[16] = test system: Mycobacterium tuberculosis; experiment: Upregulation of Rv0331 RNA expression in Mycobacterium tuberculosis H37Rv ATCC 27294 at 2 to 10 ug/ml after 6 hrs by microarray analysis; assay type: functional, organism-based; in short: as §4
[17] = test system: Mycobacterium tuberculosis; experiment: Effect on trxB2 RNA expression in Mycobacterium tuberculosis H37Rv ATCC 27294 at 2 to 10 ug/ml after 6 hrs by microarray analysis; assay type: functional, organism-based; in short: as §4
[18] = test system: Mycobacterium tuberculosis; experiment: Upregulation of Rv3054c RNA expression in Mycobacterium tuberculosis H37Rv ATCC 27294 at 2 to 10 ug/ml after 6 hrs by microarray analysis; assay type: functional, organism-based; in short: as §4
[19] = test system: Mycobacterium tuberculosis; experiment: Upregulation of dnaK RNA expression in Mycobacterium tuberculosis H37Rv ATCC 27294 at 2 to 10 ug/ml after 6 hrs by microarray analysis; assay type: functional, organism-based; in short: as §4

NNC(=O)c1ccncc1 [ISONIAZID]
log10cfu [1]: 5.33
log10cfu [2]: 2.16
MIC [3]: 0.25 µg/mL (≈ 1.82 µM)
MIC (Mycolicibacterium phlei): 128 µg/mL (≈ 933 µM)
MIC [4]: 0.25 µg/mL (≈ 1.82 µM)

[O-][n+]1ccccc1SSc1cccc[n+]1[O-] [DIPYRITHIONE]
MIC (Staphylococcus aureus [5]): 0.5 µg/mL (≈ 1.98 µM)
MIC (Staphylococcus aureus [6]): 1 µg/mL (≈ 3.96 µM)
MIC [3]: 16 µg/mL (≈ 63.4 µM)
MIC (Staphylococcus aureus [7]): 1 µg/mL (≈ 3.96 µM)
MIC (Mycolicibacterium phlei): 16 µg/mL (≈ 63.4 µM)
MIC [4]: 16 µg/mL (≈ 63.4 µM)

Oc1cccc2cccnc12
Activity [8]: Active
Activity [9]: Active
Activity [10]: Active
Activity [11]: Active
Activity [12]: Active
Activity [13]: Active
Activity [14]: Active
Activity [15]: Active
Activity [16]: Active
Activity [17]: Active
Activity [18]: Active
Activity [19]: Active

CC1=CC(=O)c2ccccc2C1=O
Activity [8]: Active
Activity [9]: Active
Activity [10]: Active
Activity [11]: Active
Activity [12]: Active
Activity [13]: Active
Activity [14]: Active
Activity [15]: Active
Activity [16]: Active
Activity [17]: Active
Activity [18]: Active
Activity [19]: Active

CCn1cc(C(=O)O)c(=O)c2cc(F)c(N3CCNCC3)cc21 [NORFLOXACIN]
MIC (Staphylococcus aureus [5]): 0.5 µg/mL (≈ 1.57 µM)
MIC (Staphylococcus aureus [6]): 32 µg/mL (≈ 100 µM)
MIC (Staphylococcus aureus [7]): 16 µg/mL (≈ 50.1 µM)

CC[C@@H](CO)NCCN[C@@H](CC)CO [ETHAMBUTOL]
MIC [3]: 32 µg/mL (≈ 157 µM)
MIC (Mycolicibacterium phlei): 2 µg/mL (≈ 9.79 µM)
MIC [4]: 2 µg/mL (≈ 9.79 µM)

CSSc1ncccn1
MIC (Staphylococcus aureus [5]): 2 µg/mL (≈ 12.6 µM)
MIC (Staphylococcus aureus [6]): 2 µg/mL (≈ 12.6 µM)
MIC [3]: 8 µg/mL (≈ 50.6 µM)
MIC (Staphylococcus aureus [7]): 4 µg/mL (≈ 25.3 µM)
MIC (Mycolicibacterium phlei): 16 µg/mL (≈ 101 µM)
MIC [4]: 8 µg/mL (≈ 50.6 µM)
